Assay results: ChEMBL document CHEMBL1151243, “New cytotoxic oleanane-type triterpenoids from the cones of Liquidamber styraciflua” (2004)

What was measured:
Format in all cases: functional
[1] = Cytotoxicity against human MKN1 cells after 48 hrs by SRB assay; settings: MKN-1, 48 h
How it was run: (§1)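 Cells plated at suitable density in RPMI 1640 with 5% fetal bovine serum and left overnight to attach, then exposed to compound for 48 h. Growth measured by sulforhodamine B staining. GI50 (50% growth inhibition) computed from percent-growth values.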

SF-295 = assay: Cytotoxicity against human SF295 cells after 48 hrs by SRB assay; settings: SF-295, 48 h; how it was run: as §1
SNB-78 = assay: Cytotoxicity against human SNB78 cells after 48 hrs by SRB assay; settings: SNB-78, 48 h; how it was run: as §1
SNB-75 = assay: Cytotoxicity against human SNB75 cells after 48 hrs by SRB assay; settings: SNB-75, 48 h; how it was run: as §1
MKN-7 = assay: Cytotoxicity against human MKN7 cells after 48 hrs by SRB assay; settings: MKN-7, 48 h; how it was run: as §1
St-4 = assay: Cytotoxicity against human St-4 cells after 48 hrs by SRB assay; settings: St-4, 48 h; how it was run: as §1
SF-268 = assay: Cytotoxicity against human SF268 cells after 48 hrs by SRB assay; settings: SF-268, 48 h; how it was run: as §1
SF-539 = assay: Cytotoxicity against human SF539 cells after 48 hrs by SRB assay; settings: SF-539, 48 h; how it was run: as §1
OVCAR-5 = assay: Cytotoxicity against human OVCAR5 cells after 48 hrs by SRB assay; settings: OVCAR-5, 48 h; how it was run: as §1
NCI-H23 = assay: Cytotoxicity against human NCI-H23 cells after 48 hrs by SRB assay; settings: NCI-H23, 48 h; how it was run: as §1
NCI-H226 = assay: Cytotoxicity against human NCI-H226 cells after 48 hrs by SRB assay; settings: NCI-H226, 48 h; how it was run: as §1
[2] = Cytotoxicity against human HBC4 cells after 48 hrs by SRB assay; settings: HBC4, 48 h; how it was run: as §1
PC-3 = assay: Cytotoxicity against human PC3 cells after 48 hrs by SRB assay; settings: PC-3, 48 h; how it was run: as §1
U-251 = assay: Cytotoxicity against human U251 cells after 48 hrs by SRB assay; settings: U-251, 48 h; how it was run: as §1
NCI-H522 = assay: Cytotoxicity against human NCI-H522 cells after 48 hrs by SRB assay; settings: NCI-H522, 48 h; how it was run: as §1
MKN-45 = assay: Cytotoxicity against human MKN45 cells after 48 hrs by SRB assay; settings: MKN-45, 48 h; how it was run: as §1
OVCAR-8 = assay: Cytotoxicity against human OVCAR8 cells after 48 hrs by SRB assay; settings: OVCAR-8, 48 h; how it was run: as §1
HT-29 = assay: Cytotoxicity against human HT-29 cells after 48 hrs by SRB assay; settings: HT-29, 48 h; how it was run: as §1
[3] = Cytotoxicity against human BSY1 cells after 48 hrs by SRB assay; settings: BSY-1, 48 h; how it was run: as §1
OVCAR-3 = assay: Cytotoxicity against human OVCAR-3 cells after 48 hrs by SRB assay; settings: OVCAR-3, 48 h; how it was run: as §1
ACHN = assay: Cytotoxicity against human ACHN cells after 48 hrs by SRB assay; how it was run: as §1
KM12 = assay: Cytotoxicity against human KM12 cells after 48 hrs by SRB assay; settings: KM12, 48 h; how it was run: as §1
A549 = assay: Cytotoxicity against human A549 cells after 48 hrs by SRB assay; settings: A549, 48 h; how it was run: as §1
[4] = Cytotoxicity against human HBC5 cells after 48 hrs by SRB assay; settings: HBC5, 48 h; how it was run: as §1
MDA-MB-231 = assay: Cytotoxicity against human MDA-MB-231 cells after 48 hrs by SRB assay; settings: MDA-MB-231, 48 h; how it was run: as §1
DMS-273 = assay: Cytotoxicity against human DMS273 cells after 48 hrs by SRB assay; settings: DMS-273, 48 h; how it was run: as §1
DU-145 = assay: Cytotoxicity against human DU145 cells after 48 hrs by SRB assay; settings: DU-145, 48 h; how it was run: as §1
LOX IMVI = assay: Cytotoxicity against human LOXIMVI cells after 48 hrs by SRB assay; how it was run: as §1
MKN-28 = assay: Cytotoxicity against human MKN28 cells after 48 hrs by SRB assay; settings: MKN-28, 48 h; how it was run: as §1
MKN-74 = assay: Cytotoxicity against human MKN74 cells after 48 hrs by SRB assay; settings: MKN-74, 48 h; how it was run: as §1
[5] = Cytotoxicity against human RXF631L cells after 48 hrs by SRB assay; settings: RXF 631, 48 h; how it was run: as §1
OVCAR-4 = assay: Cytotoxicity against human OVCAR4 cells after 48 hrs by SRB assay; settings: OVCAR-4, 48 h; how it was run: as §1
HCT-116 = assay: Cytotoxicity against human HCT116 cells after 48 hrs by SRB assay; settings: HCT-116, 48 h; how it was run: as §1
SK-OV-3 = assay: Cytotoxicity against human SKOV3 cells after 48 hrs by SRB assay; settings: SK-OV-3, 48 h; how it was run: as §1
HCT-15 = assay: Cytotoxicity against human HCT15 cells after 48 hrs by SRB assay; settings: HCT-15, 48 h; how it was run: as §1
DMS-114 = assay: Cytotoxicity against human DMS114 cells after 48 hrs by SRB assay; settings: DMS-114, 48 h; how it was run: as §1
NCI-H460 = assay: Cytotoxicity against human NCI-H460 cells after 48 hrs by SRB assay; settings: NCI-H460, 48 h; how it was run: as §1
MCF7 = assay: Cytotoxicity against human MCF7 cells after 48 hrs by SRB assay; settings: MCF7, 48 h; how it was run: as §1
HCC 2998 = assay: Cytotoxicity against human HCC2998 cells after 48 hrs by SRB assay; settings: HCC 2998, 48 h; how it was run: as §1

Structure (SMILES): CC(=O)OC[C@]12CC[C@@H](O)C(C)(C)C1CC[C@]1(C)[C@@H]2CC=C2[C@@H]3CC(C)(C)CC[C@]3(C(=O)O)CC[C@]21C (some centres undefined)
- GI50 [1]: 11 µM
- GI50 (SF-295): 8.71 µM
- GI50 (SNB-78): 15.8 µM
- GI50 (SNB-75): 15.8 µM
- GI50 (MKN-7): 6.61 µM
- GI50 (St-4): 9.12 µM
- GI50 (SF-268): 15.5 µM
- GI50 (SF-539): 6.31 µM
- GI50 (OVCAR-5): 18.2 µM
- GI50 (NCI-H23): 8.51 µM
- GI50 (NCI-H226): 18.6 µM
- GI50 [2]: 7.94 µM
- GI50 (PC-3): 11.5 µM
- GI50 (U-251): 6.03 µM
- GI50 (NCI-H522): 13.8 µM
- GI50 (MKN-45): 17.8 µM
- GI50 (OVCAR-8): 11.2 µM
- GI50 (HT-29): 3.39 µM
- GI50 [3]: 10.7 µM
- GI50 (OVCAR-3): 11 µM
- GI50 (ACHN): 5.37 µM
- GI50 (KM12): 5.13 µM
- GI50 (A549): 4.27 µM
- GI50 [4]: 11 µM
- GI50 (MDA-MB-231): 19.5 µM
- GI50 (DMS-273): 6.31 µM
- GI50 (DU-145): 13.2 µM
- GI50 (LOX IMVI): 11.2 µM
- GI50 (MKN-28): 5.62 µM
- GI50 (MKN-74): 7.76 µM
- GI50 [5]: 11.7 µM
- GI50 (OVCAR-4): 10 µM
- GI50 (HCT-116): 4.57 µM
- GI50 (SK-OV-3): 20.4 µM
- GI50 (HCT-15): 6.46 µM
- GI50 (DMS-114): 13.5 µM
- GI50 (NCI-H460): 13.8 µM
- GI50 (MCF7): 8.32 µM
- GI50 (HCC 2998): 28.2 µM
